For assay [1], the species on record is Homo sapiens. The experiment in a line: Selectivity ratio of Kinact/Ki for recombinant His6-tagged PAD1 (unknown origin) to Kinact/Ki for recombinant full length N-terminal GST-tagged human PAD4 expressed in Escherichia coli Rosetta cells. The method, boiled down:
(§1)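 Enzyme at 2.0 μM (PAD1, PAD2, PAD4) or 5.0 μM (PAD3) incubated at 37 °C with various inhibitor concentrations in 50 mM HEPES, 10 mM CaCl₂, 2 mM DTT, pH 7.6. Timed aliquots moved into substrate mix: 10 mM BAEE, or 10 mM BAA for PAD3. […] Selectivity ratios taken from these values.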

The species entered for assay [2] is Homo sapiens. The experiment in a line: Selectivity ratio of Kinact/Ki for recombinant human PAD2 expressed in Escherichia coli BL21(DE3)pLysS cells to Kinact/Ki for recombinant full length N-terminal GST-tagged human PAD4 expressed in Escherichia coli Rosetta cells. A digest of the protocol:
as §1

Assay [3] is filed under the species Homo sapiens. Kind of assay: Selectivity ratio of Kinact/Ki for recombinant His6-tagged PAD3 (unknown origin) to Kinact/Ki for recombinant full length N-terminal GST-tagged human PAD4 expressed in Escherichia coli Rosetta cells. The method, boiled down:
as §1

Structures are written as SMILES.

Turning to `COc1cccc2c1nc([C@H](CCCNC(=N)CCl)NC(=O)c1cccc3c1C(=O)N(C(C)C)C3)n2C`, the Selectivity ratio in the assay listed under Homo sapiens [1] stood at 3.5; in the assay filed under Homo sapiens [2], 4.1; in the assay filed under Homo sapiens [3] it was 1.2.

In the case of `Cn1c([C@H](CCCNC(=N)CF)NC(=O)c2ccccc2C(=O)O)nc2ccccc21`, the Selectivity ratio was 40 in the assay filed under Homo sapiens [1], 15 in the assay filed under Homo sapiens [2] and 1.3 in the assay filed under Homo sapiens [3].

As to `COc1ccc2c(c1)nc([C@H](CCCNC(=N)CCl)NC(=O)c1cccc3c1C(=O)NC3)n2C`, the Selectivity ratio was determined as 25 in the assay filed under Homo sapiens [1], 10 in the assay listed under Homo sapiens [2] and 2.4 in the assay filed under Homo sapiens [3].

As to `CCN1Cc2cccc(C(=O)N[C@@H](CCCNC(=N)CCl)c3nc4c(OC)cccc4[nH]3)c2C1=O`, the values for the Selectivity ratio in the assay listed under Homo sapiens [1], in the assay listed under Homo sapiens [2] and in the assay listed under Homo sapiens [3] were 5, 2.3 and 1, respectively.

On to `CCN1Cc2cccc(C(=O)N[C@@H](CCCNC(=N)CCl)c3nc4ccccc4n3C(C)C)c2C1=O`, for which the Selectivity ratio in the assay listed under Homo sapiens [1] is 11; in the assay listed under Homo sapiens [2], 6.8; in the assay listed under Homo sapiens [3] it was 2.

In the case of `CCN1Cc2cccc(C(=O)N[C@@H](CCCNC(=N)CCl)c3nc4cc(OC)ccc4n3CC)c2C1=O`, the Selectivity ratio in the assay filed under Homo sapiens [1] came to 21; in the assay listed under Homo sapiens [2], 27; in the assay filed under Homo sapiens [3], 8.4.

Consider `CCn1c([C@H](CCCNC(=N)CF)NC(=O)c2cccc3c2C(=O)NC3)nc2cc(OC)ccc21`, for which the Selectivity ratio in the assay filed under Homo sapiens [1] amounted to 24; in the assay filed under Homo sapiens [2], 50; in the assay filed under Homo sapiens [3], 2.5.

Take `CCOc1cccc2c1nc([C@H](CCCNC(=N)CCl)NC(=O)c1cccc3c1C(=O)NC3)n2C`: the Selectivity ratio worked out at 24 in the assay listed under Homo sapiens [1], 30 in the assay listed under Homo sapiens [2] and 2.7 in the assay listed under Homo sapiens [3].

In the case of `CCn1c([C@H](CCCNC(=N)CCl)NC(=O)c2cccc3c2C(=O)NC3)nc2ccccc21`, the Selectivity ratio in the assay filed under Homo sapiens [1] turned out to be 10; in the assay filed under Homo sapiens [2], 4.8; in the assay filed under Homo sapiens [3] it was 1.8.

`CCN1Cc2cccc(C(=O)N[C@@H](CCCNC(=N)CCl)c3nc4cc(OC)ccc4n3C)c2C1=O`: the Selectivity ratio in the assay listed under Homo sapiens [1] was found to be 37; in the assay listed under Homo sapiens [2], 32; in the assay filed under Homo sapiens [3], 9.3.

For `COc1cccc2[nH]c([C@H](CCCNC(=N)CCl)NC(=O)c3cccc4c3C(=O)NC4)nc12`, the Selectivity ratio in the assay filed under Homo sapiens [1] stood at 30; in the assay listed under Homo sapiens [2], 11; in the assay listed under Homo sapiens [3] it was 6.9.

`CCOc1cccc2c1nc([C@H](CCCNC(=N)CF)NC(=O)c1cccc3c1C(=O)N(CC)C3)n2C`: the results for the Selectivity ratio in the assay listed under Homo sapiens [1], in the assay listed under Homo sapiens [2] and in the assay filed under Homo sapiens [3] were 8.9, 26 and 1, respectively.

With `CCN1Cc2cccc(C(=O)N[C@@H](CCCNC(=N)CCl)c3nc4c(OC)cccc4n3CC)c2C1=O`, the Selectivity ratio came out at 31 in the assay listed under Homo sapiens [1], 27 in the assay listed under Homo sapiens [2] and 3.4 in the assay listed under Homo sapiens [3].

On to `CCN1Cc2cccc(C(=O)N[C@@H](CCCNC(=N)CCl)c3nc4cc(OC)ccc4[nH]3)c2C1=O`, for which the Selectivity ratio in the assay listed under Homo sapiens [1] amounted to 7.8; in the assay filed under Homo sapiens [2], 9.1; in the assay filed under Homo sapiens [3], 4.1.

Turning to `CC(C)n1c([C@H](CCCNC(=N)CCl)NC(=O)c2ccccc2C(=O)O)nc2ccccc21`, the Selectivity ratio in the assay filed under Homo sapiens [1] came out at 68; in the assay filed under Homo sapiens [2] it was 38; in the assay listed under Homo sapiens [3], 3.8.

As for `CCN1Cc2cccc(C(=O)N[C@@H](CCCNC(=N)CF)c3nc4c(OC)cccc4n3CC)c2C1=O`, the Selectivity ratio in the assay filed under Homo sapiens [1] was 28; in the assay listed under Homo sapiens [2], 40; in the assay listed under Homo sapiens [3], 2.

Consider `CC(C)n1c([C@H](CCCNC(=N)CF)NC(=O)c2ccccc2C(=O)O)nc2ccccc21`, for which the Selectivity ratio in the assay listed under Homo sapiens [1] turned out to be 49; in the assay listed under Homo sapiens [2], 54; in the assay listed under Homo sapiens [3] it was 4.4.

Turning to `CC(C)n1c([C@H](CCCNC(=N)CCl)NC(=O)c2cccc3c2C(=O)NC3)nc2ccccc21`, the Selectivity ratio in the assay listed under Homo sapiens [1] came out at 27; in the assay listed under Homo sapiens [2] it was 8; in the assay listed under Homo sapiens [3] it was 3.2.
